Results as given in ChEMBL document CHEMBL4364335, “Highly hydrophilic 1,3-oxazol-5-yl benzenesulfonamide inhibitors of carbonic anhydrase II for reduction of glaucoma-related intraocular pressure” (Bioorg Med Chem, 2019).
Calls of active or inactive are those of the source. The rule behind the calls is not given here.

Tests used:
[1] = molecular target: Carbonic anhydrase 1 (Homo sapiens, UniProt P00915); assay: Inhibition of human carbonic anhydrase 1 incubated for 15 mins by phenol red staining-based stopped flow CO2 hydrase assay
Sequence of Carbonic anhydrase 1 (P00915 whole entry): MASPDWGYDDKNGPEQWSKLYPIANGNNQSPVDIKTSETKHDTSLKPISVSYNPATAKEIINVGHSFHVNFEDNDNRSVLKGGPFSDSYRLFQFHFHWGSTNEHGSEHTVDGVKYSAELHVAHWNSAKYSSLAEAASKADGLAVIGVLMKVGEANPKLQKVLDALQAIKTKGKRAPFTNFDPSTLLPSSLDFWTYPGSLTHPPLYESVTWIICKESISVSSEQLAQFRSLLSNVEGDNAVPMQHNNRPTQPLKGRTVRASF

[2] = molecular target: Carbonic anhydrase 2 (Homo sapiens, UniProt P00918); assay: Inhibition of human carbonic anhydrase 2 incubated for 15 mins by phenol red staining-based stopped flow CO2 hydrase assay
[3] = molecular target: Carbonic anhydrase 4 (Homo sapiens, UniProt P22748); assay: Inhibition of human carbonic anhydrase 4 incubated for 15 mins by phenol red staining-based stopped flow CO2 hydrase assay
Sequence of Carbonic anhydrase 4 (P22748 whole entry): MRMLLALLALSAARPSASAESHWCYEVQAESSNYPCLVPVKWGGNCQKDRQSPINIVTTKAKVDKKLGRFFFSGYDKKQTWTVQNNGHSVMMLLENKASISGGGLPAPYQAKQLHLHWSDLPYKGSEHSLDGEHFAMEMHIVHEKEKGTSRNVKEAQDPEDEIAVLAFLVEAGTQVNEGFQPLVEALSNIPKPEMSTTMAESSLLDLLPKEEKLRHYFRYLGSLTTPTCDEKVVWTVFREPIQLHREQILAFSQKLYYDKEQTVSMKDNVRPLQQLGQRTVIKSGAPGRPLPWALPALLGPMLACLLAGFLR

[4] = molecular target: Carbonic anhydrase 12 (Homo sapiens, UniProt O43570); assay: Inhibition of human carbonic anhydrase 12 incubated for 15 mins by phenol red staining-based stopped flow CO2 hydrase assay
Sequence of Carbonic anhydrase 12 (O43570 whole entry): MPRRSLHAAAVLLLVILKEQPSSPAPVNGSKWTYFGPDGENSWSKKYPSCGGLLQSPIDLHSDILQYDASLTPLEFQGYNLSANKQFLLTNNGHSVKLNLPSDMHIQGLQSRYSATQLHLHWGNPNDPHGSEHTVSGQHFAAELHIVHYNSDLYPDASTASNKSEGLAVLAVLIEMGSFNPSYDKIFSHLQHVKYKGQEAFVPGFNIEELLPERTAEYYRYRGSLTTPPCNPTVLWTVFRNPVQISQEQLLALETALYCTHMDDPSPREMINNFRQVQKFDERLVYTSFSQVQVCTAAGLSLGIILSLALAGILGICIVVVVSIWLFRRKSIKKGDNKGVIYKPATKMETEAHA

[5] = tested on: Oryctolagus cuniculus; assay: Reduction of intraocular pressure in ocular normotensive New Zealand White rabbit at 1% administered topically to the eye measured for 0.5 to 8 hrs by tonometry; format: functional, organism-based
[6] = Toxicity in New Zealand White rabbit assessed as induction of eye lid closure at 1% administered topically to the eye; set-up: species or system Oryctolagus cuniculus; settings: in vivo, topical_or_ocular
Summary of the method: (§1)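 Single 25 µl drop given to the left eye of albino rabbits, which were held immobile for one minute afterwards. Irritation was followed by eye throughout the experiment and scored as blinking, head shaking or eyelid closure, with the duration of closure noted in seconds.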

[7] = Toxicity in New Zealand White rabbit assessed as head shaking at 1% administered topically to the eye; set-up: species or system Oryctolagus cuniculus; settings: in vivo, topical_or_ocular; summary of the method: as §1
[8] = tested on: Oryctolagus cuniculus; assay: Reduction of intraocular pressure in ocular normotensive New Zealand White rabbit administered topically to the eye measured for 0.5 to 8 hrs by tonometry (reference value: 12.00 +/- 6.81%); format: functional; settings: topical
[9] = tested on: Oryctolagus cuniculus; assay: Reduction of intraocular pressure in ocular normotensive New Zealand White rabbit at 0.5 % administered topically to the eye measured for 0.5 to 8 hrs by tonometry; format: functional, organism-based
[10] = Toxicity in New Zealand White rabbit assessed as induction of eye lid closure at 0.5% administered topically to the eye; set-up: species or system Oryctolagus cuniculus; settings: in vivo, topical_or_ocular; summary of the method: as §1
[11] = tested on: Oryctolagus cuniculus; assay: Reduction of intraocular pressure in ocular normotensive New Zealand White rabbit at 2% administered topically to the eye measured for 0.5 to 8 hrs by tonometry; format: functional, organism-based
[12] = Toxicity in New Zealand White rabbit assessed as induction of eye lid closure at 2% administered topically to the eye; set-up: species or system Oryctolagus cuniculus; settings: in vivo, topical_or_ocular; summary of the method: as §1
[13] = Toxicity in New Zealand White rabbit assessed as head shaking at 2% administered topically to the eye; set-up: species or system Oryctolagus cuniculus; settings: in vivo, topical_or_ocular; summary of the method: as §1
[14] = Toxicity in New Zealand White rabbit assessed as head shaking at 0.5% administered topically to the eye; set-up: species or system Oryctolagus cuniculus; settings: in vivo, topical_or_ocular; summary of the method: as §1

NS(=O)(=O)c1ccc(-c2cnc(C(=O)N3CCNCC3)o2)cc1
Ki [1]: 0.109 µM
Ki [2]: 0.005 µM
Ki [3]: 0.42 µM
Ki [4]: 0.0685 µM
Activity [5]: Active
Activity [6]: Non-Toxic
Activity [7]: Non-Toxic
Emax [8]: 35.6%

NC1CCN(C(=O)c2ncc(-c3ccc(S(N)(=O)=O)cc3)o2)CC1
Ki [1]: 0.0619 µM
Ki [2]: 0.00054 µM
Ki [3]: 0.257 µM
Ki [4]: 0.0915 µM
Emax [8]: 22%
Activity [9]: inactive
Activity [10]: Toxic

CCN[C@H]1C[C@H](C)S(=O)(=O)c2sc(S(N)(=O)=O)cc21 [DORZOLAMIDE]
Activity [11]: Active
Activity [12]: Non-Toxic
Activity [13]: Non-Toxic
Emax [8]: 27.8%

NS(=O)(=O)c1ccc(-c2cnc(C(=O)NC3CCNCC3)o2)cc1
Ki [1]: 0.0508 µM
Ki [4]: 0.0873 µM
Emax [8]: 19.4%
Activity [10]: Non-Toxic
Activity [14]: Non-Toxic

NCCNC(=O)c1ncc(-c2ccc(S(N)(=O)=O)cc2)o1
Ki [1]: 0.101 µM
Ki [4]: 0.0901 µM
Activity [5]: Active
Activity [6]: Non-Toxic
Activity [7]: Non-Toxic
Emax [8]: 29.6%
